Measured values reported in ChEMBL document CHEMBL4823328, “Structure-Guided Design of d-Galactal Derivatives with High Affinity and Selectivity for the Galectin-8 N-Terminal Domain” (ACS Med Chem Lett, 2021).
Active and inactive are the calls of the source. The calls are words filed in the database; no cut-off is given here.

Key:
Homo sapiens [1] = species: Homo sapiens; experiment: Selectivity for human galectin-8N over human galectin-4 C terminal domain
Galectin-7 [2] = molecular target: T1, Galectin-7 (Homo sapiens, UniProt P47929); experiment: Binding affinity to human galectin-7 assessed as dissociation constant by competitive fluorescence polarization assay
T1 sequence (P47929 whole entry): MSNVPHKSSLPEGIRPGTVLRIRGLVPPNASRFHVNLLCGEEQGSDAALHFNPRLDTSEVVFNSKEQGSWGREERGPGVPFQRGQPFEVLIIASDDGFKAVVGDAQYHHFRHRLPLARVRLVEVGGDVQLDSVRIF

Homo sapiens [3] = species: Homo sapiens; experiment: Selectivity for human galectin-8N over human galectin-3
Galectin-2 = molecular target: T2, Galectin-2 (Homo sapiens, UniProt P05162); experiment: Binding affinity to human galectin-2 assessed as dissociation constant by competitive fluorescence polarization assay
T2 sequence (P05162 whole entry): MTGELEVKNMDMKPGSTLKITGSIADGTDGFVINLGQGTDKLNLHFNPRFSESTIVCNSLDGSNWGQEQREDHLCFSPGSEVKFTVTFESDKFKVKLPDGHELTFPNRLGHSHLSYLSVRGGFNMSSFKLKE

Galectin-9 [4] = molecular target: T3, Galectin-9 (Homo sapiens, UniProt O00182); experiment: Binding affinity to human galectin-9 C terminal domain assessed as dissociation constant by competitive fluorescence polarization assay
T3 sequence (O00182 whole entry, the tested form may be a part): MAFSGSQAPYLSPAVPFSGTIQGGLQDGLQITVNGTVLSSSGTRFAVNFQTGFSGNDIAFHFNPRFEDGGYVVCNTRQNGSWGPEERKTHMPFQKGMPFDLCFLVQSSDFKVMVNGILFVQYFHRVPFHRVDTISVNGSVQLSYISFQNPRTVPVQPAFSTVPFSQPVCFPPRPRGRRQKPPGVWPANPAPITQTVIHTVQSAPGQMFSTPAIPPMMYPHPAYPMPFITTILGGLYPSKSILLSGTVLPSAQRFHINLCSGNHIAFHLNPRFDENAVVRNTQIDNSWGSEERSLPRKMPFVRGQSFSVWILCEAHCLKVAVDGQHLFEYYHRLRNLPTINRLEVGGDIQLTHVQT

Homo sapiens [5] = species: Homo sapiens; experiment: Selectivity for human galectin-8N over human galectin-9 N terminal domain
Galectin-9 [6] = molecular target: T3, Galectin-9; experiment: Binding affinity to human galectin-9 N terminal domain assessed as dissociation constant measured up to 1500 uM by competitive fluorescence polarization assay; settings: dose microM <=1500
Homo sapiens [7] = species: Homo sapiens; experiment: Selectivity for human galectin-8N over human galectin-1
Homo sapiens [8] = species: Homo sapiens; experiment: Selectivity for human galectin-8N over human galectin-4 N terminal domain
Homo sapiens [9] = species: Homo sapiens; experiment: Selectivity for human galectin-8N over human galectin-8 C terminal domain
Galectin-9 [10] = molecular target: T3, Galectin-9; experiment: Binding affinity to human galectin-9 N terminal domain assessed as dissociation constant by competitive fluorescence polarization assay
Galectin-4 [11] = molecular target: T4, Galectin-4 (Homo sapiens, UniProt P56470); experiment: Binding affinity to human galectin-4 N terminal domain assessed as dissociation constant by competitive fluorescence polarization assay
T4 sequence (P56470 whole entry): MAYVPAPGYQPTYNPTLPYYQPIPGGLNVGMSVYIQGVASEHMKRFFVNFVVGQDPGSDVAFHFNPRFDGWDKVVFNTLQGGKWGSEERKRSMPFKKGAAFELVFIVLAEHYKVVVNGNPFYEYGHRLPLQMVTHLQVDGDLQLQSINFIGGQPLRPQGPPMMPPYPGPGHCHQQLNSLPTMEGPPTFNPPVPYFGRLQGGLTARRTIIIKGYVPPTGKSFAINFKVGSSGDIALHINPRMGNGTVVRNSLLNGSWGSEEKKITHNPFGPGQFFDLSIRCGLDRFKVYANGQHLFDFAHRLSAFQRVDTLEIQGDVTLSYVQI

Galectin-4 [12] = molecular target: T4, Galectin-4; experiment: Binding affinity to human galectin-4 C terminal domain assessed as dissociation constant by competitive fluorescence polarization assay
K562 = experiment: Cytotoxicity against human K562 cells assessed as cell viability at 1 to 100 uM measured after 24 hrs by MTS assay; format: functional, cell-based; settings: dose 1-100 µM
Procedure, shortened: (§1)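 MTS viability assay on human PBMCs and on the K562 and MDA-MB-231 cancer lines. The cancer lines were exposed to 1–100 μM compound, and PBMCs to concentrations up to 100 μM. Read-out was the MTS tetrazolium reduction signal.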

Homo sapiens [13] = species: Homo sapiens; experiment: Selectivity for human galectin-8N over human galectin-2
Galectin-7 [14] = molecular target: T1, Galectin-7; experiment: Binding affinity to human galectin-7 assessed as dissociation constant measured up to 1500 uM by competitive fluorescence polarization assay; settings: dose microM <=1500
[15] = Cytotoxicity against human PBMC cells assessed as cell viability upto 100 uM measured after 24 hrs by MTS assay; format: cell-based; procedure, shortened: as §1
[16] = molecular target: T5, Galectin-8 (Homo sapiens) (UniProt O00214); experiment: Antagonist activity at galactin-8 in human MDA-MB-231 cells assessed as reduction in IL-8 secretion at 100 uM measured after 24 hrs by flow cytometry relative to control; format: cell-based; design: scale not given: the % may be the effect or the level left
T5 sequence (whole entry): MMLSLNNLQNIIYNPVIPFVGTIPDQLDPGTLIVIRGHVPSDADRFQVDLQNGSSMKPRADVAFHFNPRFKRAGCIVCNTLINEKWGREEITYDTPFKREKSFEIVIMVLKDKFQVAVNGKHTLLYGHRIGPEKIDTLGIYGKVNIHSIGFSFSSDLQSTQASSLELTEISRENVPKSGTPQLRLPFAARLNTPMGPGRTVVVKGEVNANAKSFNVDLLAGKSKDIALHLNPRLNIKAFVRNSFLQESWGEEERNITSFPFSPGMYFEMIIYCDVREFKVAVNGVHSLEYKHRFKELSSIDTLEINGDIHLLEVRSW
Procedure, shortened: (§2)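 MDA-MB-231 cells, which express galectin-8 endogenously, were incubated with the compounds at 10 or 100 μM. Secreted IL-6 and IL-8 were quantified in pg/mL and compared with untreated cells. Values are means ± SEM from three independent experiments, with significance tested against untreated controls. Cell viability at the same concentrations was checked separately by MTS assay.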

[17] = molecular target: T5, Galectin-8 (Homo sapiens); experiment: Antagonist activity at galactin-8 in human MDA-MB-231 cells assessed as reduction in IL-6 secretion at 100 uM measured after 24 hrs by flow cytometry relative to control; format: cell-based; design: scale not given: the % may be the effect or the level left; procedure, shortened: as §2
MDA-MB-231 = experiment: Cytotoxicity against human MDA-MB-231 cells assessed as cell viability at 1 to 100 uM measured after 24 hrs by MTS assay; format: functional, cell-based; settings: dose 1-100 µM; procedure, shortened: as §1
Homo sapiens [18] = species: Homo sapiens; experiment: Selectivity for human galectin-8N over human galectin-9 C terminal domain
Galectin-9 [19] = molecular target: T3, Galectin-9; experiment: Binding affinity to human galectin-9 C terminal domain assessed as dissociation constant measured up to 1500 uM by competitive fluorescence polarization assay; settings: dose microM <=1500
[20] = molecular target: T5, Galectin-8 (Homo sapiens); experiment: Antagonist activity at galactin-8 in human MDA-MB-231 cells assessed as reduction in IL-6 secretion at 10 uM measured after 24 hrs by flow cytometry relative to control; format: cell-based; design: scale not given: the % may be the effect or the level left; procedure, shortened: as §2
Galectin-8 = molecular target: T6, Galectin-8 (Homo sapiens, UniProt O00214); experiment: Binding affinity to human galectin-8 C terminal domain assessed as dissociation constant by competitive fluorescence polarization assay
T6 sequence (O00214 whole entry): T5 sequence (whole entry)

[21] = molecular target: Galectin-1 (Homo sapiens) (UniProt P09382); experiment: Binding affinity to human galectin-1 assessed as dissociation constant measured up to 1500 uM by competitive fluorescence polarization assay; settings: dose microM <=1500
Chain of Galectin-1 (Homo sapiens) (P09382 whole entry, the tested form may be a part): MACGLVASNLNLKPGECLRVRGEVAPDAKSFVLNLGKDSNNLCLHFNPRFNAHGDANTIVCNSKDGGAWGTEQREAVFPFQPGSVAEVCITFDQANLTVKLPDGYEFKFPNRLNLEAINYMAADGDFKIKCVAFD

[22] = molecular target: T5, Galectin-8 (Homo sapiens); experiment: Binding affinity to human galectin-8 C terminal domain assessed as dissociation constant measured up to 1500 uM by competitive fluorescence polarization assay; settings: dose microM <=1500
[23] = molecular target: T7, Galectin-2 (Homo sapiens) (UniProt P05162); experiment: Binding affinity to human galectin-2 assessed as dissociation constant measured up to 1500 uM by competitive fluorescence polarization assay; settings: dose microM <=1500
T7 sequence (whole entry): T2 sequence (P05162 whole entry)

[24] = molecular target: T8, Galectin-4 (Homo sapiens) (UniProt P56470); experiment: Binding affinity to human galectin-4 N terminal domain assessed as dissociation constant measured up to 1500 uM by competitive fluorescence polarization assay; settings: dose microM <=1500
T8 sequence (whole entry): T4 sequence (P56470 whole entry)

| Selectivity ratio (Homo sapiens [1]) | Kd (Galectin-7 [2]) | Selectivity ratio (Homo sapiens [3]) | Kd (Galectin-2) | Selectivity ratio (Homo sapiens [5]) | Activity (Galectin-9 [6]) | Selectivity ratio (Homo sapiens [7]) | Selectivity ratio (Homo sapiens [8]) | Selectivity ratio (Homo sapiens [9]) | Selectivity ratio (Homo sapiens [13]) | Selectivity ratio (Homo sapiens [18]) | Activity (Galectin-9 [19]) | Structure (SMILES) | further results |
| --- | --- | --- | --- | --- | --- | --- | --- | --- | --- | --- | --- | --- | --- |
| > 2 | Not Active | > 2 | Not Active | > 2 | – | > 2 | > 2 | – | – | > 2 | – | OC[C@H]1Oc2cc(Cc3ccc(F)cc3)cc3c2[C@@H](OC3)[C@H]1O | Kd (Galectin-8): Not Active; Kd (Galectin-4 [12]; read-out: Kd): > 3 mM |
| > 2 | Not Active | > 2 | Not Active | > 2 | inactive | > 2 | > 2 | > 2 | – | > 2 | inactive | COC(=O)c1ccc2nc(CO[C@@H]3C=CO[C@H](CO)[C@@H]3O)[nH]c2c1 | Activity [21]: inactive |
| > 2 | Not Active | > 2 | – | > 2 | – | > 2 | > 2 | > 2 | > 2 | > 2 | inactive | COC(=O)c1ccc2ccc(CO[C@@H]3C=CO[C@H](CO)[C@@H]3O)nc2c1 | Activity [21]: inactive; Activity [22]: inactive; Activity [23]: inactive |
| > 2 | – | > 2 | – | > 2 | – | > 2 | > 2 | > 2 | > 2 | > 2 | inactive | O=C(O)c1ccc2ccc(CO[C@@H]3C=CO[C@H](CO)[C@@H]3O)nc2c1 | Activity (Galectin-7 [14]): inactive; Activity [24]: inactive |
| > 2 | – | > 2 | – | > 2 | inactive | > 2 | > 2 | > 2 | > 2 | > 2 | – | O=C(O)c1ccc2nc(CO[C@@H]3C=CO[C@H](CO)[C@@H]3O)[nH]c2c1 | Activity [21]: inactive; Activity (K562): inactive; Activity (Galectin-7 [14]): inactive; Activity [15]: Non-Toxic; Kd (Galectin-8): Not Active; Activity (MDA-MB-231): inactive |

More lines, now with the values behind:

| Structure (SMILES) | Selectivity ratio (Homo sapiens [1]) | Kd (Galectin-7 [2]) | Selectivity ratio (Homo sapiens [3]) | Kd (Galectin-2) | Selectivity ratio (Homo sapiens [5]) | Activity (Galectin-9 [6]) | Selectivity ratio (Homo sapiens [7]) | Selectivity ratio (Homo sapiens [8]) | Selectivity ratio (Homo sapiens [9]) | Selectivity ratio (Homo sapiens [13]) | Selectivity ratio (Homo sapiens [18]) | Activity (Galectin-9 [19]) | further results |
| --- | --- | --- | --- | --- | --- | --- | --- | --- | --- | --- | --- | --- | --- |
| COC(=O)c1ccc2nc(CO[C@@H]3C=CO[C@H](CO)[C@@H]3O)n(C)c2c1 | > 2 | Not Active | > 2 | Not Active | > 2 | inactive | > 2 | > 2 | > 2 | – | – | – | Kd (Galectin-9 [4]): Not Active |
| CO[C@@H]1O[C@H](CO)[C@H](O)[C@H](O)[C@H]1O | – | Not Active | – | – | – | – | – | – | – | – | – | – | – |
| CCOC(=O)c1ccc2c(c1)nc(CO[C@@H]1C=CO[C@H](CO)[C@@H]1O)n2C | – | Not Active | 0.99 | Not Active | – | – | 1.2 | – | > 2 | – | – | – | Kd (Galectin-9 [10]): Not Active; Kd (Galectin-4 [11]): Not Active; Kd (Galectin-4 [12]): Not Active; Kd (Galectin-9 [4]): Not Active |
| Cn1c(CO[C@@H]2C=CO[C@H](CO)[C@@H]2O)nc2ccc(C(=O)O)cc21 | > 2 | – | – | – | > 2 | – | – | > 2 | > 2 | > 2 | > 2 | inactive | Activity (K562): inactive; Activity (Galectin-7 [14]): inactive; Activity [15]: Non-Toxic; Activity [16]: 55%; Activity [17]: 65%; Activity (MDA-MB-231): inactive |
| Cn1c(CO[C@@H]2[C@@H](O)[C@@H](Sc3ccc(Cl)c(Cl)c3)O[C@H](CO)[C@@H]2O)nc2ccc(C(=O)O)cc21 | – | – | – | – | – | – | – | – | – | – | – | – | Activity [20]: 15%; Activity (K562): inactive; Activity [15]: Non-Toxic; Activity [16]: 55%; Activity [17]: 65%; Activity (MDA-MB-231): inactive |
| OC[C@H]1OC=C[C@@H](O)[C@H]1O | > 2 | Not Active | > 2 | Not Active | > 2 | inactive | 1.2 | 1.8 | > 2 | – | > 2 | – | – |
| Cn1c(CO[C@@H]2C=CO[C@H](CO)[C@@H]2O)nc2cc(C(=O)O)ccc21 | > 2 | Not Active | 0.95 | Not Active | > 2 | inactive | 1.4 | > 2 | > 2 | – | > 2 | inactive | – |
